The values that follow come from ChEMBL document CHEMBL3580633, “Benzoxaborole antimalarial agents. Part 4. Discovery of potent 6-(2-(alkoxycarbonyl)pyrazinyl-5-oxy)-1,3-dihydro-1-hydroxy-2,1-benzoxaboroles” (J Med Chem, 2015).

Data set [1] can be described thus: AUC (0 to 2 hrs) in CD1 mouse at 30 mg/kg, po by HPLC coupled to tandem mass spectrometry. More on the design: dose 30 mg/kg, time < 2 hr, route oral. In kind it is ADME, organism-based. The conditions noted are these: in vivo. In short, it runs like this: (§1)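 Adult female CD-1 mice were dosed 10 mg/kg by iv injection or 30 mg/kg by oral gavage, with the compound in 100% saline. Blood samples were collected and drug content was measured by HPLC-tandem MS.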

Data set [2] is described as follows: Tmax in CD1 mouse at 30 mg/kg, po by HPLC coupled to tandem mass spectrometry. In kind it is ADME, organism-based. The conditions noted are these: in vivo. In short, it runs like this: as §1
Data set [3] is described as follows: Cmax in CD1 mouse at 30 mg/kg, po by HPLC coupled to tandem mass spectrometry. It is filed as ADME, organism-based. On the set-up: dose 30 mg/kg, route oral. The settings on record: in vivo. The gist of the method: as §1
A further data set deals with Plasmodium falciparum. In words: Antimalarial activity against chloroquine-sensitive Plasmodium falciparum 3D7 cultured in human erythrocytes incubated for 72 hrs by [3H]-hypoxanthine incorporation assay. In kind it is functional, organism-based.
Data set [4] concerns Plasmodium berghei. Description: Antiplasmodial activity against Plasmodium berghei infected in Swiss Webster mouse assessed as mouse survival at 100 mg/kg, po dosed once daily for 4 consecutive days beginning 1 hr after initial infection and measured on day 16 to 19 post infection by Giemsa staining method. In kind it is functional. The gist of the method:
(§2)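 Female Swiss Webster mice (about 20 g) infected ip with 6 × 10^6 P. berghei-infected erythrocytes. Oral gavage once daily for 4 days, starting 1 h after infection. Vehicle PEG300/propylene glycol/water (55/25/20 by weight). Giemsa-smear parasitemia counted daily from day 4. Mice euthanised above 50% parasitemia. Survival followed to day 21, 5 mice per dose, chloroquine 30 mg/kg as reference.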

Data set [5] relates to Mus musculus. In words: Tmax in CD1 mouse assessed as 5-(1-hydroxy-1,3-dihydrobenzo[c][1,2]oxaborol-6-yloxy)pyrazine-2-carboxylic acid level at 5 mg/kg, po by HPLC coupled to tandem mass spectrometry. In kind it is ADME, organism-based. The conditions noted are these: in vivo. The gist of the method: (§3)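 The parent ester was given to adult female CD-1 mice at 5 mg/kg, iv or by oral gavage, in PEG 400/dimethylacetamide/water (45/10/45, pH 5.8). Blood was sampled, and the acid formed from the ester in vivo was quantified by HPLC-tandem MS to derive its PK parameters.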

Data set [6] has as its system Plasmodium berghei. In words: Antiplasmodial activity against Plasmodium berghei infected in Swiss Webster mouse assessed as mouse survival at 100 mg/kg, po dosed once daily for 4 consecutive days beginning 1 hr after initial infection and measured on day 13 post infection by Giemsa staining method. It is filed as functional. The gist of the method:
as §2

In data set [7] the test system is Mus musculus. In words: Cmax in CD1 mouse assessed as 5-(1-hydroxy-1,3-dihydrobenzo[c][1,2]oxaborol-6-yloxy)pyrazine-2-carboxylic acid level at 5 mg/kg, po by HPLC coupled to tandem mass spectrometry. It is filed as ADME, organism-based. More on the design: dose 5 mg/kg, route oral. The settings on record: in vivo. In short, it runs like this:
as §3

Data set [8] concerns Plasmodium berghei. Description: Antiplasmodial activity against Plasmodium berghei infected in Swiss Webster mouse assessed as mouse survival at 100 mg/kg, po dosed once daily for 4 consecutive days beginning 1 hr after initial infection and measured on day 14 post infection by Giemsa staining method. In kind it is functional. In short, it runs like this:
as §2

The subject of data set [9] is Plasmodium berghei. Description: Antiplasmodial activity against Plasmodium berghei infected in Swiss Webster mouse assessed as mouse survival at 33 mg/kg, po dosed once daily for 4 consecutive days beginning 1 hr after initial infection and measured on day 13 post infection by Giemsa staining method. In kind it is functional. In short, it runs like this: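 Female Swiss Webster mice (about 20 g) were infected ip with 6 × 10^6 P. berghei-infected erythrocytes from a donor mouse. They were dosed by oral gavage once daily for 4 days, starting 1 h post-infection, in PEG 300/propylene glycol/water (55/25/20 by weight). Parasitemia was read daily on Giemsa smears from day 4, and mice were euthanized above 50% parasitemia. Percent survival was tracked to 21 days.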

The test system of data set [10] is Plasmodium berghei. In words: Antiplasmodial activity against Plasmodium berghei infected in Swiss Webster mouse assessed as mouse survival at 3 mg/kg, po dosed once daily for 4 consecutive days beginning 1 hr after initial infection and measured on day 12 post infection by Giemsa staining method. In kind it is functional. In short, it runs like this: as §2
In data set [11] the test system is Plasmodium berghei. Description: Antiplasmodial activity against Plasmodium berghei infected in Swiss Webster mouse assessed as mouse survival at 200 mg/kg, po dosed once daily for 4 consecutive days beginning 1 hr after initial infection and measured on day 7 post infection by Giemsa staining method. It is filed as functional. In short, it runs like this: as §2

In data set [12] the test system is Plasmodium berghei. Description: Antiplasmodial activity against Plasmodium berghei infected in Swiss Webster mouse assessed as mouse survival at 200 mg/kg, po dosed once daily for 4 consecutive days beginning 1 hr after initial infection and measured on day 8 post infection by Giemsa staining method. In kind it is functional. The gist of the method: as §2

What is called AUC(0-t) is exposure summed from dosing to a finite time, without extrapolation to infinity. Read a low AUC(0-t) as low exposure. What is called Tmax is the time at which the peak concentration occurs. For orientation: Cmax means the peak of the concentration-time curve. The term IC50 denotes the point on the concentration scale where inhibition reaches its midpoint. Read a low IC50 as higher potency. In data set [1], `O=C(O)c1cnc(Oc2ccc3c(c2)B(O)OC3)cn1` had an AUC(0-t) at 2 h of 8620 ng·h/mL. Besides, the Tmax in data set [2] stood at 15 min. For the same compound, in [3], the Cmax came to 19500 ng/mL. In the data set on Plasmodium falciparum, this compound displayed a half-maximal inhibitory concentration (IC50) of 300 nM.
Take `COC(=O)c1cnc(Oc2ccc3c(c2)B(O)OC3)cn1`: the results for the survival at 100 mg/kg in the data set on Plasmodium berghei [4], in the data set with Plasmodium berghei [6] and in the data set on Plasmodium berghei [8] were 20%, 60% and 40%, respectively. In addition, the Tmax with Mus musculus [5] stood at 15 min. Besides, in the data set with Mus musculus [7], the highest concentration (Cmax) was 920 ng/mL. Moreover, the survival at 33 mg/kg with Plasmodium berghei [9] was 0%. In the data set with Plasmodium berghei [10], the survival at 3 mg/kg amounted to 0%.
On to `NC(=O)c1cnc(Oc2ccc3c(c2)B(O)OC3)cn1`, for which the survival at 200 mg/kg with Plasmodium berghei [11] and in the data set with Plasmodium berghei [12] was 100% throughout.
